Compounds with a hit are over-represented: about 5.3% of the library has one in this group of screens.
Cav3 T inh = blocks human Cav3.2 T-type calcium channel. O95180. Cav3.2-expressing cells, Fluo-4 calcium fluorescence FDSS; active compounds read low. B-score at 10 µM. hit rate 4% among 100,000. AID 449739;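 active means single-dose well whose peak fluorescence ratio is a statistical outlier from its plate by either plate-standardised score or position-corrected B-score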
FAK inh = blocks human focal adhesion kinase activity. Q05397. biochemical FAK kinase activity assay. inhibition, %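 (tested at 7 µM)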. hit rate 0.84% among 97,000. AID 727; in the data active means inhibition above about 19%;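 further: 0% = DMSO and 100% = reference compound high control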
Plk1 PBD FP = blocks phosphopeptide binding to human Plk1 polo box domain | inhibition, %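 (tested at about 20 µM)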 | hit rate 0.13% among 97,000 | P53350 | Plk1 PBD phosphopeptide binding, fluorescence polarization | AID 693; in the data active means inhibition above about 34%, passing the limit was not always enough
Target sequence (P53350 whole entry, looked up, the tested form may be a part): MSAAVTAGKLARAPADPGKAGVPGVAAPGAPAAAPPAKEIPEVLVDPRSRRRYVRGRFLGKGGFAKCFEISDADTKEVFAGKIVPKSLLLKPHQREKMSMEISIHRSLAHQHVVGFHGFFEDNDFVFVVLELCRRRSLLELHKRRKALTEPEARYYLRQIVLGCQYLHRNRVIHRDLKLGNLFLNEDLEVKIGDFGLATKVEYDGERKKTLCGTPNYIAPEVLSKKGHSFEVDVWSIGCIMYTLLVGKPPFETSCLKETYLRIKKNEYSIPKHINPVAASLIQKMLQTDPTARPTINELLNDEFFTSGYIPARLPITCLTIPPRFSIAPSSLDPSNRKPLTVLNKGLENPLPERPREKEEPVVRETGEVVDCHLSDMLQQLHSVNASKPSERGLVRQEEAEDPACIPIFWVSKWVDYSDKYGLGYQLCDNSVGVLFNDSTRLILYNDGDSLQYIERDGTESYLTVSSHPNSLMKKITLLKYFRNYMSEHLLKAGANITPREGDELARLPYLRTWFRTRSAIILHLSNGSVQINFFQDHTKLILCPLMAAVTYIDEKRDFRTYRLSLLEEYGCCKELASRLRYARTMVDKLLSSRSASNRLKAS
HIV Rev-RRE inh = disrupts HIV-1 Rev binding to RRE RNA. P05866. Rev peptide-RRE RNA binding, FRET. inhibition, % at 8 µM. hit rate 0.79% among 97,000. AID 704;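 active means inhibition above the screen-wide mean plus 3 SD, cut at about 35% in these data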;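 further: 0% = median DMSO wells and 100% = median Neomycin B control wells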
Target sequence (P05866 whole entry, looked up): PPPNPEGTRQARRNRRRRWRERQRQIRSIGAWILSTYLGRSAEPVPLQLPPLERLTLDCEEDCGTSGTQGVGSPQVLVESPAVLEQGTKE
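Assay system: Rev peptide and RRE RNA, both fluorescently labelled; times: 5 min preincubation and 15 min binding, 25 °C; detection: FRET, ex 480 nm, em 540 and 671 nm; read-out basis: % inhibition from 671/540 nm acceptor-to-donor ratio, scaled between controls; benchmarks: DMSO low control, neomycin B high control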
PLK1 inh = blocks human PLK1 kinase activity; P53350; recombinant PLK1 kinase, TR-FRET peptide phosphorylation; inhibition, % at 10 µM; hit rate 0.53% among 97,000;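 active means inhibition of 50% or more in the single-concentration screen; inactive means inhibition below 50%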;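 further: 0% = DMSO max control and 100% = H-89 dihydrochloride min control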
EphB4 ephrin blk = EphB4-ephrin-B2 interaction antagonism; P54760; EphB4 LBD / TNYL-RAW-Alexa532 peptide, fluorescence polarization; inhibition, % at 7 µM; hit rate 0.15% among 97,000; AID 720;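 active means inhibition above the screen-wide mean inhibition plus 3 SD, cut at about 15% in these data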;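 further: 0% = DMSO wells and 100% = excess unlabeled TNYL-RAW peptide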
Active calls of the source: *; nt = no result shown; [ ] = remark or other dose.

SMILES | Cav3 T inh | FAK inh | Plk1 PBD FP | HIV Rev-RRE inh | PLK1 inh | EphB4 ephrin blk
Cc1cc(F)ccc1S(=O)(=O)Nc1ccccc1C(=O)Nc1ccccc1N1CCOCC1 | -5.9* | -4 | 26 | 4 | 5 | 0
COc1cccc(-n2c(SCC(N)=O)nnc2-c2c[nH]c3ccccc23)c1 | 0.73 | -2 | 25 | 0 | 68* | -7
COc1cccc(N2[C@@H](CC(C)=O)c3ccc(/C=C/C(C)=O)cc3S2(=O)=O)c1 | 1.1 | nt | nt | nt | nt | nt
C#CCNC(=O)C1=C[C@@H](c2ccc(C(F)(F)F)cc2)C[C@@H](OCCCCO)O1 | -0.59 | nt | nt | nt | nt | nt
Cc1ccc(S(=O)(=O)NC2CCCc3ccccc32)cc1C (centres undefined) | -4.2* | -1 | 9 | 16 | -2 | 3
CCCNC(=O)c1c(N)n(-c2cc(OC)cc(OC)c2)c2nc3ccccc3nc12 | -6.5* | nt | nt | nt | nt | nt
CC(C)(c1ccccc1)c1ccc(OCCn2cnc3ccccc3c2=O)cc1 | -6.5* | -1 | -11 | 2 | 4 | -6
COc1ccccc1C(c1nnnn1CCc1ccccc1)N1CCCCCC1 (centres undefined) | -9* | 2 | -7 | 12 | -2 | -1
O=C(N[C@@H](Cc1ccccc1)C(=O)NC1CCCCCC1)c1ccco1 | -0.018 | 0 | 13 | 1 | -14 | 2
CCCCNC(=O)[C@H](CSCc1ccccc1)N1Cc2ccccc2C1=O | -1.5 | nt | nt | nt | nt | nt
O=C1NC2(CCc3ccccc32)C(=O)N1CCOc1ccc(Cl)cc1 (centres undefined) | -4.8* | 0 | -21 | 3 | -3 | 2
COc1cc(N2CCCC2)c(OC)cc1/C=C(/C#N)c1ccc(F)cc1 | -3.7 | -1 | -132 | 95*[fluorescence artefact?] | -28 | -1
CNS(=O)(=O)c1cccc(C(=O)OCc2cc(Cl)cc3c2OCOC3)c1 | -4.2* | 0 | 14 | 12 | 2 | 6
COC(=O)C1CCN(S(=O)(=O)c2ccc(OC)cc2)CC1 | 0.83 | 2 | 27 | 8 | -8 | -1
COc1cccc(-c2csc(N3CCN(C(=O)NC45CC6CC(CC(C6)C4)C5)CC3)n2)c1 | -3.3* | 2 | -7 | -1 | -7 | 4
CCOC(=O)c1c(C)[nH]c(C(=O)C(C)OC(=O)c2cccc(OCc3c(C)noc3C)c2)c1C (centres undefined) | -4.7* | -1 | 18 | 5 | -8 | -3
CCOC(=O)N1CCN(C(=O)Cn2ncc3c2-c2ccccc2OC3)CC1 | -0.5 | -1 | -15 | 1 | -14 | 2
COc1ccc2c(c1)c(CCNNC(=O)C(C)(C)C)c(C)n2C(=O)c1ccc(Cl)cc1 | -1.7 | nt | nt | nt | nt | nt
Cc1cccc2cc3c(N)c(C#N)sc3nc12 | -2 | 3 | -21 | 35 | -9 | -8
Cn1c(NNC(=O)c2cccc3ccccc23)cc(=O)n(C)c1=O | 0.14 | nt | nt | nt | nt | nt
COC(=O)C1=C[C@@H](C(=O)OC)[C@@H]2C3=C(C(=O)C2(C)C)[C@H](c2ccccc2)[C@@H]2C(=O)N(C)C(=O)[C@@H]2[C@@H]3C1 | 1.2 | nt | nt | nt | nt | nt
Cc1ccccc1COCCN1CCN(S(=O)(=O)c2ccccc2)CCC1=O | -1.3 | nt | nt | nt | nt | nt
N#C[C@H]1C2OC2c2ccccc2N1C(=O)c1ccccc1 (some centres undefined) | 0.71 | nt | nt | nt | nt | nt
Cn1c(/C=N/NC(=O)c2ccccc2Br)nc2ccccc21 | -4.3* | 0 | 9 | 1 | -5 | 7
O=C(Nc1ccccc1Cl)C1CCN(Cc2cnn(-c3ccccc3)c2-n2cccc2)CC1 | -8.3* | 1 | 7 | 14 | 4 | -2
SMILES | Cav3 T inh | FAK inh | Plk1 PBD FP | HIV Rev-RRE inh | PLK1 inh | EphB4 ephrin blk
COc1ccc(Cl)cc1NC(=O)CN(C1CCCCC1)S(C)(=O)=O | -4.3* | 1 | -24 | 18 | -8 | 6
NCCn1c(-c2ccccc2)cc(C(=O)O)c1-c1ccccc1F | 0.22 | nt | nt | nt | nt | nt
Cc1ccc(N2C(=O)CC(n3nc(C)cc3C)C2=O)cc1 (centres undefined) | 0.11 | -1 | -6 | 1 | -3 | 3
O=C(COc1ccc2oc(-c3ccccc3)cc(=O)c2c1)NCc1ccco1 | -0.074 | 9 | 15 | 5 | -8 | -7
COc1ccc(CCNC(=O)CSc2nnc(-c3ccccc3)o2)cc1OC | -0.29 | nt | nt | nt | nt | nt
COc1ccc(OC)c(S(=O)(=O)N(C)CC(=O)N2CCN(c3cccc(Cl)c3)CC2)c1 | -6.8* | 3 | -9 | 2 | -4 | -2
CCOC(=O)C1=C(CN2c3ccccc3CC2C)NC(=O)NC1c1ccccc1 (centres undefined) | -7.8* | -3 | 5 | -5 | -14 | -2
CCOC(=O)CN1C(=O)N[C@@H](c2cccc(F)c2)C(C(=O)OC)=C1C | -1.2 | nt | nt | nt | nt | nt
Cc1ccc(S(=O)(=O)Nc2cc(Cl)c(O)cc2C)cc1 | -0.32 | 3 | -3 | 3 | 46 | 8
CC1Cc2ccccc2N1C(=O)c1cc2sccc2n1Cc1ccc(F)cc1 (centres undefined) | -5.6* | 1 | 0 | 21 | -16 | 3
Clc1ccc(SCc2nc3ccccc3[nH]2)cc1 | -4.5* | 3 | -17 | 3 | -4 | 0
NC(=O)C1CCN(C(=O)Nc2ccccc2)CC1 | -0.1 | 0 | -17 | 5 | -9 | -2
COc1ccc(Nc2nnc(SCC(=O)c3cc(C)n(CC4CCCO4)c3C)s2)cc1 (centres undefined) | -4.3 | 0 | -26 | 2 | -5 | 5
Cc1cccc(S(=O)(=O)NCCC(=O)OC(C)C(=O)NC(=O)NC2CCCCC2)c1 (centres undefined) | -7.8* | -1 | 10 | -1 | 4 | -9
CC(C)(C)OC(=O)COc1cc(OCC(=O)OC(C)(C)C)c2c(=O)cc(-c3ccccc3)oc2c1 | -4* | -7 | -14 | -5 | -9 | -2
O=C1COc2ccc(C(=O)c3ccccc3C(=O)NCc3ccccc3)cc2N1 | -7.2* | -1 | -22 | 7 | -3 | 8
CC(NC(=O)Nc1cccc([N+](=O)[O-])c1)(C(F)(F)F)C(F)(F)F | -4.9* | 8 | 16 | 14 | -6 | 2
CCOC(=O)/C=C1\SCC(=O)N1CC(=O)Nc1ccc2c(c1)CCC2 | -1 | 7 | -14 | 15 | -8 | -4
CCOc1ccc(S(=O)(=O)N2c3ccccc3CC2C)cc1 (centres undefined) | -3.6* | 4 | -7 | 10 | -13 | -2
COC(=O)CSc1nc2c(c(-c3ccco3)c1C#N)CCCC2 | -0.011 | 0 | 17 | 10 | 5 | -3
COc1cccc2cc(-c3cn4ccc(C)cc4n3)c(=O)oc12 | -0.015 | 19* | -15 | -4 | -9 | -5
Cc1ccc(C)n1-n1c(C)nc2scc(-c3ccccc3)c2c1=O | -6.9* | 2 | -11 | 4 | -11 | 3
COc1ccc(N2C(=O)CCC(C(=O)O)C2c2ccc(F)cc2)cc1 (centres undefined) | 0.092 | -7 | 9 | -1 | -5 | -5
COc1ccc2cc(C#N)c(SCC(=O)N3CCCC3)nc2c1 | 1.4 | -1 | 18 | -2 | -4 | 2

Source: PubChem (several laboratories)
